Results from ChEMBL document CHEMBL3272073, “3-Fluoro-1-hydroxypropan-2-one (fluorohydroxyacetone) and some esters. Syntheses and effects in BDF mice” (J Med Chem, 1977).
Activity calls are given as the source filed them.

What was measured:
[1] = Toxicity in ip dosed BDF1 mouse; format: organism-based; settings: in vivo
Summary of the method: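 Acute toxicity in female BDF1 mice, reported as LD50 in mg/kg and mmol/kg.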

Ehrlich [2] = assay: Antitumor activity against mouse EAC allografted in BDF1 mouse assessed as inhibition of tumor growth < LD50 administered as ip; format: functional
[3] = Toxicity in mouse L1210 cells allografted immunosuppressed BDF1 mouse assessed as mortality dosed intraperitoneally <LD50 after 60 days; format: organism-based; settings: in vivo, ip, read-out: Activity
L1210 = assay: Antitumor activity against mouse L1210 cells allografted in immune competent BDF1 mouse assessed as increase of host survival at < LD50 administered as ip after 60 days; format: functional
Ehrlich [4] = assay: Antitumor activity against mouse EAC allografted in BDF1 mouse assessed as cure from tumor at < LD50 administered as ip after 180 days; format: functional, organism-based
Summary of the method: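 Mice bearing Ehrlich ascites carcinoma were treated with ester. Cure was defined as survival to 180 days.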

SMILES	LD50 [1] [µmol/kg]	also measured
C1CCC(NC2CCCCC2)CC1.O=P(O)(O)OCC(O)CCl	2100	–
O=C(OCC(O)CCl)c1ccccc1 (stereo not given)	2100	–
C1CCC(NC2CCCCC2)CC1.O=P(O)(O)OCC(O)CF	300	–
O=C(CBr)COC(=O)c1ccccc1	120	–
O=C(CO)CF	220	–
O=C(CF)COC(=O)c1ccccc1	180	TGI (Ehrlich [2]): Active
O=C(OCC(O)CF)c1ccccc1 (stereo not given)	230	–
CC(=O)OCC(=O)CCl	470	–
OCC(O)CBr (stereo not given)	1370	–
O=C(CCl)COP(=O)(O)O	360	–
CC(=O)OCC(CF)OC(C)=O (stereo not given)	220	–
OCC(O)CF (stereo not given)	210	–
COC(CO)(CF)OC	200	–
OCC(O)CCl (stereo not given)	1800	–
O=C(OCC(O)CBr)c1ccccc1 (stereo not given)	1370	–
O=C(CCl)COC(=O)c1ccccc1	330	mortality at 1440 h [3]: 85%; Survival (L1210): 85%; Activity (Ehrlich [4]): Active
COC(CF)(COC(=O)c1ccccc1)OC	230	–
CC(=O)COC(=O)c1ccccc1	7860	–
O=C(CF)COC(=O)c1ccc([N+](=O)[O-])cc1	370	–
CC(=O)OCC(=O)CF	220	–
O=C(CF)COP(=O)(O)O	150	TGI (Ehrlich [2]): Active
O=C(CCl)COC(=O)c1cc([N+](=O)[O-])cc([N+](=O)[O-])c1	880	–
CC(=O)OCC(CCl)OC(C)=O (stereo not given)	1740	–
O=C(CCl)COC(=O)c1ccc([N+](=O)[O-])cc1	660	Activity (Ehrlich [4]): Active
